Consider 42 molecules from ChEMBL document CHEMBL2169883, “Design, synthesis, and structure-activity relationship of N-arylnaphthylamine derivatives as amyloid aggregation inhibitors” (J Med Chem, 2012).

Data set [1] is described as follows: Inhibition of amyloid beta (1 to 42) aggregation after 24 hrs by Thioflavin-T fluorescence assay. In short, it runs like this:
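Nonaggregate Aβ1-42 (44 μM working solution) was then added, and plates were agitated at 37 °C for 24 h. Read-out used 10 μM ThT in Na2HPO4 pH 6.5 (ex 450/em 486 nm), in triplicate; IC50 came from % residual aggregate dose-response.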

Data set [2] is described as follows: Ratio of drug level from brain to plasma in rat administered via intranasal route. It is filed as ADME. To be noted: inhaled or intranasal, read-out: BPR.
Data set [3] is described as follows: Ratio of drug level from brain to plasma in mouse at 25 mg/kg, sc. Also on record: dose 25 mg/kg, route subcutaneous. To be noted: read-out: BPR. The class given is ADME, organism-based. In short, it runs like this: (§1)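 Mice received 25 mg/kg sc in ethanol/PEG-400/saline (10:40:50). Trunk blood and brain were collected at 0–240 min. Plasma and brain homogenate were solid-phase extracted and quantified by RP-HPLC (UV 224 nm, internal standard), n = 3. Cmax and tmax were read directly from the data; brain and plasma AUCt were calculated by the linear trapezoidal rule to give the brain/plasma ratio.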

The test system of data set [4] is Mus musculus. Briefly: Toxicity in mouse assessed as incidence of discomfort at 25 mg/kg, sc. It is filed as organism-based. Also on record: dose 25 mg/kg, route subcutaneous. As to conditions: in vivo.
Data set [5] in a line: Tmax in mouse brain at 25 mg/kg, sc. The class given is ADME, organism-based. Also on record: dose 25 mg/kg, route subcutaneous. In short, it runs like this: as §1
Data set [6] deals with Mus musculus. Briefly: Toxicity in mouse assessed as incidence of side effect at 25 mg/kg, sc. It is filed as organism-based. Details: dose 25 mg/kg, route subcutaneous. To be noted: in vivo.
Data set [7] in a line: Cmax in mouse brain at 25 mg/kg, sc. It is filed as ADME, organism-based. Also on record: dose 25 mg/kg, route subcutaneous. In short, it runs like this: as §1
Data set [8] in a line: in vivo. As to conditions: rat, brain/plasma, po, 16 mg/kg.

The structures appear in SMILES notation.

Regarding `O=C(O)c1ccc(Nc2ccc3ccccc3c2O)cc1`, the IC50 (usually the concentration needed to halve the response being measured) in data set [1] (read-out: IC50) is 2.6 µM.

On to `OCc1ccc(Nc2ccc(O)c3ccccc23)cc1`, for which the IC50 entry in data set [1] is reported as “ND(Unstable)”.

For the molecule `CSc1ccc(Nc2ccc(N(C)C)c3ccccc23)cc1`, in data set [1] (read-out: IC50), the IC50 worked out at 2.2 µM. As for `COC(=O)c1ccccc1Nc1c(O)ccc2ccccc12`, the IC50 in data set [1] (read-out: IC50) was above 20 µM. As to `COC(=O)c1ccc(Nc2cccc3ccccc23)cc1`, the IC50 in data set [1] (read-out: IC50) was above 20 µM. As for `Oc1ccc(Sc2ccc(O)c3ccccc23)cc1`, in data set [1] (read-out: IC50), the IC50 was found to be 10.9 µM. On to `CCN(C)C(=O)Oc1cccc([C@H](C)N(C)C)c1` [RIVASTIGMINE], for which the Kp in data set [2] amounted to 3.

For the molecule `COc1ccc(Nc2ccc(C(=O)O)cc2)c2ccccc12`, the half-inhibitory concentration (IC50) in data set [1] (read-out: IC50) was above 60 µM. With `COc1ccc(Nc2ccccc2)c2ccccc12`, the IC50 entry in data set [1] was “ND(Insoluble)”. For `O=C(O)c1cc(Nc2ccc(O)c3ccccc23)ccc1O`, the IC50 in data set [1] (read-out: IC50) turned out to be 46.1 µM. Take `COc1ccc(I)cc1Nc1ccc(OC)c2ccccc12`: in data set [1] (read-out: IC50), the IC50 was above 5 µM. In the case of `Oc1c(Nc2ccccc2)ccc2ccccc12`, the IC50 in data set [1] (read-out: IC50) stood at 2.4 µM. For `COc1ccc(Nc2ccc([N+](=O)[O-])c3ccccc23)cc1`, the IC50 in data set [1] (read-out: IC50) was 2.7 µM. Turning to `O=C(O)c1ccccc1Nc1ccc(CCCc2ccc(Cl)c(Cl)c2)cc1`, in data set [1] (read-out: IC50), the IC50 came out at 1 µM.

As for `COC(=O)c1ccc(Nc2ccc(OC)c3ccccc23)cc1`, the IC50 result in data set [1] is “ND(Insoluble)”. For `Fc1ccc(Nc2ccc(F)c3ccccc23)cc1`, the concentration for half-maximal inhibition (IC50) in data set [1] (read-out: IC50) was above 30 µM. As for `O=C(O)c1ccc(Nc2cccc3ccccc23)cc1`, the IC50 in data set [1] (read-out: IC50) was above 100 µM. As to `COc1ccc(Nc2ccc(OC)c3ccccc23)cc1C(=O)O`, the IC50 in data set [1] (read-out: IC50) is above 80 µM. Take `CSc1ccc(Nc2ccc(F)c3ccccc23)cc1`: the IC50 in data set [1] (read-out: IC50) was above 5 µM. For `O=C1c2ccccc2C(=O)c2c(O)c(O)cc(Nc3ccc(S(=O)(=O)O)cc3)c21`, the IC50 in data set [1] (read-out: IC50) amounted to 1.1 µM.

For the molecule `O=S(=O)(c1ccc(O)cc1)c1ccc(O)c2ccccc12`, the IC50 in data set [1] (read-out: IC50) was above 100 µM.

`COC(=O)c1ccc(Nc2ccc(O)c3ccccc23)cc1`: in data set [1] (read-out: IC50), the IC50 turned out to be 5.1 µM. For `COC(=O)c1ccccc1Nc1c(OC)ccc2ccccc12`, the half-inhibitory concentration (IC50) in data set [1] (read-out: IC50) was above 5 µM.

As for `O=C(O)c1ccc(Nc2ccc(O)c3ccccc23)cc1`, the IC50 in data set [1] (read-out: IC50) is 57.4 µM. Consider `O=C(O)c1cc2ccccc2c(Cc2c(O)c(C(=O)O)cc3ccccc23)c1O` [PAMOIC ACID], for which the IC50 in data set [1] (read-out: IC50) was 38.2 µM.

Regarding `O=C(O)c1ccccc1Nc1c(O)ccc2ccccc12`, the IC50 in data set [1] (read-out: IC50) came out at 14.1 µM. For the molecule `O=C(O)c1ccccc1Nc1ccc(CCc2ccc(Cl)c(Cl)c2)cc1`, in data set [1] (read-out: IC50), the IC50 is 2 µM. As to `Oc1ccc2ccccc2c1Nc1c(O)ccc2ccccc12`, the IC50 entry in data set [1] is reported as “ND(Unstable)”. Turning to `COc1ccc(Nc2ccc(OC)c3ccccc23)cc1`, in data set [3], the Kp was 2. Moreover, the Activity entry in data set [4] and in data set [6] was “Non-toxic” in each case. Further, the time to peak (Tmax) – broadly, the time from dosing to the highest level – in data set [5] was 1 h. In addition, the IC50 in data set [1] (read-out: IC50) was determined as 5.6 µM. The Cmax – broadly, the maximum level reached in the sampled fluid or tissue – in data set [7] was 410 ng/mL.

`COc1c(Nc2ccc(C(=O)O)cc2)ccc2ccccc12`: the IC50 in data set [1] (read-out: IC50) was above 20 µM. Turning to `Oc1ccc(Nc2ccccc2)c2ccccc12`, in data set [1] (read-out: IC50), the IC50 was found to be 5.4 µM. In the case of `COC(=O)c1ccc(Nc2ccc3ccccc3c2OC)cc1`, the IC50 in data set [1] (read-out: IC50) was above 20 µM. Turning to `COC(=O)c1ccc(Nc2ccc3ccccc3c2O)cc1`, in data set [1], the IC50 entry is on record as “ND(Insoluble)”.

Consider `Cl.Nc1c2c(nc3ccccc13)CCCC2.O`, for which the Kp in data set [8] stood at 5. For `COc1ccc(S(=O)(=O)c2ccc(OC)c3ccccc23)cc1`, in data set [1], the IC50 result was “ND(Insoluble)”. Regarding `COc1c(Nc2ccccc2)ccc2ccccc12`, the IC50 in data set [1] (read-out: IC50) worked out at 33.6 µM. For the molecule `COc1ccc2ccccc2c1Nc1c(OC)ccc2ccccc12`, the IC50 in data set [1] (read-out: IC50) came to 5.7 µM. Take `COc1ccccc1Nc1ccc(OC)c2ccccc12`: the IC50 in data set [1] (read-out: IC50) was above 5 µM.

In the case of `O=C(O)c1c(Nc2ccc(CCc3ccc(Cl)c(Cl)c3)cc2)cccc1C(F)(F)F`, in data set [1] (read-out: IC50), the IC50 was 0.1 µM. As for `COc1ccc(Sc2ccc(OC)c3ccccc23)cc1`, in data set [1], the half-maximal inhibitory concentration (IC50) entry is “ND(Insoluble)”. In the case of `Oc1ccc(Nc2ccc(O)c3ccccc23)cc1`, in data set [1] (read-out: IC50), the IC50 amounted to 1 µM. On the same count and under the same terms, under `COc1c(Nc2ccc(I)cc2)ccc2ccccc12` stands above 5 µM.
